Test results from publication PMC4276534 (ChemMedChem, 2014).

How the values were obtained:
MrgX1 [1] = target: T1, MrgX1 (Homo sapiens, UniProt Q96LB2); assay: HTS triple addition screen for MrgX1 positive allosteric modulators; assay type: cell-based; details: read-out: MrgX1 EC50; HTS screen value; HEK293 cell line stably expressing MrgX1
MrgX1 [2] = target: T1, MrgX1; assay: Ca2+ imaging assay on MrgX1-expressing HEK293 cells; assay type: cell-based
Method in brief: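 Ca2+ imaging in HEK293 cells expressing MrgX1, read as relative fluorescence units. Test compound was titrated alone and with a submaximal BAM8-22 level (10 nM). EC50 came from dose-response curve fitting and was not determined when Emax was <50%. Emax is given as % of a reference analogue. Three repeat experiments, mean±SEM.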

[3] = test system: 68 GPCR's, ion channels and transporters; assay: EuroFin's Lead Profiling Screen binding assay panel; details: 10 μM
[4] = Intrinsic clearance in rat hepatic microsomes; assay type: in vitro ADME
[5] = Intrinsic clearance in human hepatic microsomes; assay type: in vitro ADME
[6] = Plasma protein binding by equilibrium dialysis, human; assay type: in vitro ADME; details: free fraction
[7] = Plasma protein binding by equilibrium dialysis, rat; assay type: in vitro ADME; details: free fraction

T1 sequence (Q96LB2 whole entry): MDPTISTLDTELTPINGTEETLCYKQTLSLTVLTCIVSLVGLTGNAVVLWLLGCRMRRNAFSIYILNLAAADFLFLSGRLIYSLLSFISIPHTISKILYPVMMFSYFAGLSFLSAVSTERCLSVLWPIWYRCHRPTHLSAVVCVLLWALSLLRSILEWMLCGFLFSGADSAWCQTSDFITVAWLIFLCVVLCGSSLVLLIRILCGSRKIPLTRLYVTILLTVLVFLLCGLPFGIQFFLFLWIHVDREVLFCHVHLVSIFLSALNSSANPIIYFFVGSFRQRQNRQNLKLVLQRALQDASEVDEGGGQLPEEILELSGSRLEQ

Compound: CCOc1ccccc1NC(=O)c1ccccc1NS(C)(=O)=O [SID 4258711]
- EC50 (MrgX1 [1]): 96 nM

Compound: H-VGRPEWWMDYQKRYG-OH [BAM8-22, reference compound]
- EC50 (MrgX1 [2]; EC50 of BAM8-22 on MrgX1, with ML382): 2.9 nM
- EC50 (MrgX1 [2]; EC50 of BAM8-22 on MrgX1, without ML382): 18.7 nM

Compound: CSc1ccccc1NC(=O)c1ccccc1N(C)S(C)(=O)=O [SID 4262381]
- EC50 (MrgX1 [1]): 329 nM

Compound: CCOc1ccccc1NC(=O)c1ccccc1NS(=O)(=O)C1CC1 [4l, 2-(cyclopropanesulfonamido)-N-(2-ethoxyphenyl)benzamide]
- Activation of MrgX1 (agonistic activity) (MrgX1 [2]; in the absence of BAM8-22): does not activate MrgX1
- Effect on the EMax of BAM8-22 (MrgX1 [2]; maximum concentration of BAM8-22 used): does not affect the EMax of BAM8-22
- Emax as % of standard compound (4i) (MrgX1 [2]; normalized to the positive control (4i, 100%)): 195 ± 8%
- EC50 (MrgX1 [2]; read-out: MrgX1 EC50, Table 3, alkylsulfonamides, in presence of BAM8-22): 190 ± 60 nM
- Inhibition of radio ligand binding >50% in panel of 68 targets [3]: did not inhibit 67 of the 68 targets
- Rat CLHEP, Microsome Predicted Hepatic Clearance [4]: 65.7 mL/min/kg
- Human CLHEP, Microsome Predicted Hepatic Clearance [5]: 15.7 mL/min/kg
- Human PPB, Percent Free Compound in Plasma [6]: 0.4%
- Rat PPB, Percent Free Compound in Plasma [7]: 1.7%
